Measurements as given in publication PMC5183561 (European journal of pharmacology, 2016).
Like-named read-outs stand apart in the source and are kept apart here. Where no end group is shown, it is not given here. [ ]: non-standard residue; d: D form. Dmt = Cc1cc(O)cc(C)c1C[C@H](N)C(=O)O; PWT2 core = not defined here

Columns and labels:
[1] = molecular target: mu-RLuc/β-arrestin 2-RGFP (Homo sapiens, UniProt P35372); experiment: BRET mu/β-arrestin 2 interaction, SH-SY5Y whole cells; type: cell-based; conditions: intrinsic activity, dermorphin = 1.00, inactive = inactive up to 1 μM
[2] = molecular target: NOP-RLuc/β-arrestin 2-RGFP (Homo sapiens, UniProt P41146); experiment: BRET NOP/β-arrestin 2 interaction, HEK-293 whole cells; type: cell-based
[3] = molecular target: T1, human recombinant NOP receptor (Homo sapiens, UniProt P41146); experiment: Stimulated [35S]GTPγS binding, CHONOP membranes; type: biochemical; conditions: intrinsic activity, N/OFQ = 1.00, n≥5
[4] = molecular target: T2, recombinant human kappa opioid receptor (Homo sapiens, UniProt P41145); experiment: Displacement binding of [3H]-DPN, CHOkappa cell membranes; conditions: vs [Dmt^1]N/OFQ(1-13)-NH2
[5] = molecular target: NOP-RLuc/Gβ1-RGFP (Homo sapiens, UniProt P41146); experiment: BRET NOP/G-protein interaction, HEK-293 membranes; type: biochemical
[6] = system: NOP and classical opioid receptors; experiment: Receptor binding studies, summary over all four receptors; parameters: species or system human; conditions: at all receptors (NOP, mu, kappa, delta), vs [Dmt^1]N/OFQ(1-13)-NH2
Summary of the method: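 CHO membranes expressing human receptors (20–40 μg protein) were incubated 1 h at room temperature in 50 mM Tris, 0.5% BSA with test compound (1 pM–10 μM). […] Bound ligand was collected by filtration on PEI-soaked GF/B filters.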

[7] = system: NOP and classical opioid receptors; experiment: Calcium mobilization, summary over the four cell lines; type: cell-based, human
[8] = molecular target: T2, recombinant human kappa opioid receptor; experiment: Stimulated [35S]GTPγS binding, CHOkappa membranes; type: biochemical
[9] = molecular target: recombinant human mu opioid receptor (Homo sapiens, UniProt P35372); experiment: Stimulated [35S]GTPγS binding, CHOmu membranes; type: biochemical
[10] = molecular target: T1, human recombinant NOP receptor; experiment: Calcium mobilization, CHO cells coexpressing NOP and Gαqi5; type: cell-based
[11] = system: rhesus monkeys (Macaca mulatta); experiment: Scratching responses in monkeys after intrathecal administration; type: in vivo; conditions: 3 nmol i.t., any time point, n = 4
[12] = molecular target: delta receptor (Homo sapiens, UniProt P41143); experiment: Calcium mobilization, CHO cells coexpressing delta and GαqG66Di5; type: cell-based
[13] = system: NOP over opioid receptors; experiment: In vitro functional assays, NOP selectivity summary; parameters: species or system human; conditions: range over functional assays
[14] = molecular target: recombinant human delta opioid receptor (Homo sapiens, UniProt P41143); experiment: Stimulated [35S]GTPγS binding, CHOdelta membranes; type: biochemical; conditions: intrinsic activity, DPDPE = 1.00, n≥5
[15] = molecular target: mu-RLuc/Gβ1-RGFP (Homo sapiens, UniProt P35372); experiment: BRET mu/G-protein interaction, SH-SY5Y membranes; type: biochemical; conditions: intrinsic activity, dermorphin = 1.00
[16] = system: rhesus monkeys (Macaca mulatta); experiment: Warm water tail-withdrawal assay in monkeys; type: in vivo; conditions: n = 4; for duration of antinociception: 50°C water
[17] = molecular target: human recombinant mu receptor (Homo sapiens, UniProt P35372); experiment: Calcium mobilization, CHO cells coexpressing mu and Gαqi5; type: cell-based
[18] = system: rhesus monkeys (Macaca mulatta); experiment: Overt side effects; type: in vivo; conditions: 0.3-3 nmol i.t.
[19] = molecular target: human recombinant kappa receptor (Homo sapiens, UniProt P41145); experiment: Calcium mobilization, CHO cells coexpressing kappa and Gαqi5; type: cell-based; conditions: intrinsic activity, dynorphin A = 1.00
[20] = molecular target: T3, human recombinant mu opioid receptor (human, UniProt P35372 1-400); experiment: cell-based or functional assay
[21] = molecular target: T3, human recombinant mu opioid receptor; experiment: radioligand binding
[22] = molecular target: T3, human recombinant mu opioid receptor; experiment: radioligand binding; remark: listed apart in the source
[23] = molecular target: human recombinant kappa opioid receptor (human, UniProt P41145 1-380); experiment: radioligand binding
[24] = molecular target: human recombinant delta opioid receptor (human, UniProt P41143 1-372); experiment: radioligand binding
[25] = molecular target: human recombinant N/OFQ (NOP) receptor (human, UniProt P41146 1-370); experiment: radioligand binding
[26] = agonist stimulated over basal specific binding, mean ± S.E.M.

T1 sequence (P41146 whole entry): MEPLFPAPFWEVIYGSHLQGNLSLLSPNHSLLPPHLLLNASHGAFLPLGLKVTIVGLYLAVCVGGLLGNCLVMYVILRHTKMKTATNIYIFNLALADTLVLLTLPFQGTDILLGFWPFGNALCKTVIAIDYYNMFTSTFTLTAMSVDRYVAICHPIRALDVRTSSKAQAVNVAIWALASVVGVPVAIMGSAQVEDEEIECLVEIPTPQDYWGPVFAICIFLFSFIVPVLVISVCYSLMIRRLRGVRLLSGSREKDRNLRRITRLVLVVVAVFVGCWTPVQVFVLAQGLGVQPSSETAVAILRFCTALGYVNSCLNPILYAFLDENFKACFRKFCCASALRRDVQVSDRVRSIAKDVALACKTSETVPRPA
T2 sequence (P41145 whole entry): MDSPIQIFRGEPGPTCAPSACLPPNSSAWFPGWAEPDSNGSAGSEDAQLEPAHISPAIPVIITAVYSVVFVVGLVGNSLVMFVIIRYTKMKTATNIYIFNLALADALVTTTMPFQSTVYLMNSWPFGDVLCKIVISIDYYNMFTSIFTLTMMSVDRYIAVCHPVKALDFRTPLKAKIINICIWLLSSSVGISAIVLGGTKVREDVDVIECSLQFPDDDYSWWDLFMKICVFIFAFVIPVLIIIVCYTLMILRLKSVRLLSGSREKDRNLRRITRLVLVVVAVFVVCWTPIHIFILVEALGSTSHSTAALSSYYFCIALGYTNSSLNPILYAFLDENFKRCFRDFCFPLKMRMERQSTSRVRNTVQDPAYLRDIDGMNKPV
T3 sequence (P35372 whole entry): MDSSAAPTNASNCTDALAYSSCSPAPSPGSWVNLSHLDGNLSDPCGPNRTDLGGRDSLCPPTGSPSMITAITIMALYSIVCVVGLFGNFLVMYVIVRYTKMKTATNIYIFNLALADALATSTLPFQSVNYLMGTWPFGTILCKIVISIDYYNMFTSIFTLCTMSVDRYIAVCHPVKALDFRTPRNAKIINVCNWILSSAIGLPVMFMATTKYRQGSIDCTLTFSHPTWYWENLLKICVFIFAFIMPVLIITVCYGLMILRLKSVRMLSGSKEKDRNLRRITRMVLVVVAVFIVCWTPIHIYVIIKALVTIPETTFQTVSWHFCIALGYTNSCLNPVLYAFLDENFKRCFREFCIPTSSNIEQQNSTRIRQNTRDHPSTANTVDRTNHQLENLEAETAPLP
Chain of human recombinant mu receptor (P35372 whole entry): as above
Chain of human recombinant N/OFQ (NOP) receptor (P41146 whole entry): as the sequence (P41146 whole entry) above
Chain of human recombinant kappa opioid receptor (P41145 whole entry): as the sequence (P41145 whole entry) above
Chain of human recombinant delta opioid receptor (P41143 whole entry, stated change not applied): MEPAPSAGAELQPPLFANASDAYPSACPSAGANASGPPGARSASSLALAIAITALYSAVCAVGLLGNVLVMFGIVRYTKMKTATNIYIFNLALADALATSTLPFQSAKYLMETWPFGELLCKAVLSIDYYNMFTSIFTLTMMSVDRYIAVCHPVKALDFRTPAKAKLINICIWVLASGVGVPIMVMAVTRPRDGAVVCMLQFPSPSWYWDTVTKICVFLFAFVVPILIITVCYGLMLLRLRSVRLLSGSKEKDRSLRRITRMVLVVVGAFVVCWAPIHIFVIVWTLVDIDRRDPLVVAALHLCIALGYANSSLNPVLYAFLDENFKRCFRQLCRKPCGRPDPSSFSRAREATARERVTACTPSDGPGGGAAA
Chain of delta receptor (P41143 whole entry): as the sequence (P41143 whole entry, stated change not applied) above
Chain of recombinant human mu opioid receptor (P35372 whole entry): as the sequence (P35372 whole entry) above
Chain of human recombinant kappa receptor (P41145 whole entry): as the sequence (P41145 whole entry) above
Chain of recombinant human delta opioid receptor (P41143 whole entry): as the sequence (P41143 whole entry, stated change not applied) above

Cc1cc(O)cc(C)c1C[C@H](N)C(=O)NCC(=O)NCC(=O)N[C@@H](Cc1ccccc1)C(=O)N[C@H](C(=O)NCC(=O)N[C@@H](C)C(=O)N[C@@H](CCCNC(=N)N)C(=O)N[C@@H](CCCCN)C(=O)N[C@@H](CO)C(=O)N[C@@H](C)C(=O)N[C@@H](CCCNC(=N)N)C(=O)N[C@@H](CCCCN)C(=O)N[C@@H](CSC1CC(=O)N(CCC(=O)NCCCN(CCCCN(CCCNC(=O)CCN2C(=O)CC(SC[C@H](NC(=O)[C@H](CCCCN)NC(=O)[C@H](CCCNC(=N)N)NC(=O)[C@H](C)NC(=O)[C@H](CO)NC(=O)[C@H](CCCCN)NC(=O)[C@H](CCCNC(=N)N)NC(=O)[C@H](C)NC(=O)CNC(=O)[C@@H](NC(=O)[C@H](Cc3ccccc3)NC(=O)CNC(=O)CNC(=O)[C@@H](N)Cc3c(C)cc(O)cc3C)[C@@H](C)O)C(N)=O)C2=O)CCCNC(=O)CCN2C(=O)CC(SC[C@H](NC(=O)[C@H](CCCCN)NC(=O)[C@H](CCCNC(=N)N)NC(=O)[C@H](C)NC(=O)[C@H](CO)NC(=O)[C@H](CCCCN)NC(=O)[C@H](CCCNC(=N)N)NC(=O)[C@H](C)NC(=O)CNC(=O)[C@@H](NC(=O)[C@H](Cc3ccccc3)NC(=O)CNC(=O)CNC(=O)[C@@H](N)Cc3c(C)cc(O)cc3C)[C@@H](C)O)C(N)=O)C2=O)CCCNC(=O)CCN2C(=O)CC(SC[C@H](NC(=O)[C@H](CCCCN)NC(=O)[C@H](CCCNC(=N)N)NC(=O)[C@H](C)NC(=O)[C@H](CO)NC(=O)[C@H](CCCCN)NC(=O)[C@H](CCCNC(=N)N)NC(=O)[C@H](C)NC(=O)CNC(=O)[C@@H](NC(=O)[C@H](Cc3ccccc3)NC(=O)CNC(=O)CNC(=O)[C@@H](N)Cc3c(C)cc(O)cc3C)[C@@H](C)O)C(N)=O)C2=O)C1=O)C(N)=O)[C@@H](C)O (stereo partly shown) [PWT2-[Dmt^1], PWT2-[Dmt^1]N/OFQ(1-13)]
α ± S.E.M. mu, β-arrestin2 [1]: 0.82 ± 0.07
α ± S.E.M. NOP, β-arrestin2 [2]: 0.58 ± 0.10
α ± S.E.M. NOP [3]: 1.23 ± 0.13
loss of affinity at kappa compared to parent compound [4]: ~ 18 fold
α ± S.E.M. NOP, Gβ1-protein [5]: 1.04 ± 0.04
lower affinity than the parent peptide [6]: approximately 10 fold
reduced potency compared to [Dmt^1]N/OFQ(1-13)-NH2 [7]: 3 to 30 fold
Emax as stimulation factor, kappa [8, 26]: 2.43 ± 0.08 fold
α ± S.E.M. kappa ([8]; intrinsic activity, dynorphin A = 1.00, n≥5): 1.40 ± 0.11
Emax as stimulation factor, mu [9, 26]: 2.84 ± 0.11 fold
α ± S.E.M. mu ([9]; intrinsic activity, dermorphin = 1.00, n≥5): 0.98 ± 0.07
reduced potency compared to N/OFQ ([10]; NOP): 58 fold
α ± S.E.M. NOP ([10]; intrinsic activity, N/OFQ = 1.00): 0.98 ± 0.08
scratching responses in 15-min observation period [11]: did not significantly elicit scratching responses
potency lower than DPDPE ([12]; delta): 23 fold
α ± S.E.M. delta ([12]; intrinsic activity, DPDPE = 1.00): 0.80 ± 0.08
NOP selectivity in in vitro functional assays [13]: 2 – 10 fold
α ± S.E.M. delta [14]: 0.87 ± 0.07
α ± S.E.M. mu, Gβ1-protein [15]: 1.43 ± 0.12
duration of antinociception ([16]; 0.3 nmol i.t.): 2 h
duration of antinociception ([16]; 1 nmol i.t.): 6 h
duration of antinociception ([16]; 3 nmol i.t.): 24 h
Emax ([17]; CHO, read-out: maximal effects over basal, mu): 283 ± 3%
α ± S.E.M. mu ([17]; calcium mobilization, intrinsic activity, dermorphin = 1.00): 0.87 ± 0.04
lower potency compared to dermorphin ([17]; calcium mobilization, mu): 23 fold
overt side effects including sedation or motor impairment [18]: did not cause any overt side effects
α ± S.E.M. kappa [19]: 0.86 ± 0.03

O=C1CC[C@@]2(O)[C@H]3Cc4ccc(O)c5c4[C@@]2(CCN3CC2CC2)[C@H]1O5 [naltrexone, Naltrexone, reference compound]
effect of antagonist on i.t. PWT2-[Dmt^1] (3 nmol)-induced antinociception ([16]; naltrexone 0.03 mg/kg s.c., given 1 h 10 min after PWT2-[Dmt^1]): inactive

B1: [Dmt^1]N/OFQ(1-13)-NH2 (peptide)
peptide: [Dmt]GGFTGARKSARK-NH2
modifications: N-terminus assumed
SMILES: Cc1cc(O)cc(C)c1C[C@H](N)C(=O)NCC(=O)NCC(=O)N[C@@H](Cc1ccccc1)C(=O)N[C@H](C(=O)NCC(=O)N[C@@H](C)C(=O)N[C@@H](CCCNC(=N)N)C(=O)N[C@@H](CCCCN)C(=O)N[C@@H](CO)C(=O)N[C@@H](C)C(=O)N[C@@H](CCCNC(=N)N)C(=O)N[C@@H](CCCCN)C(N)=O)[C@@H](C)O
stimulation of [^35S]GTPγS binding, CHO mu membranes: Emax as stimulation factor [20]: 3.06 fold
pKi [21]: 10.4
pKi [22]: 10
pKi [23]: 10.4
pKi [24]: 9.99
pKi [25]: 10.4

YAFGYPS [Dermorphin]
stimulation of [^35S]GTPγS binding, CHO mu membranes: Emax as stimulation factor [20]: 2.88 fold

[Dmt]GGFTGARKSARKC(PWT2 core)-NH2 (reading uncertain; also: Cys14 joined to the PWT2 core by thio-Michael reaction) [PWT2-[Dmt^1]N/OFQ(1-13)]
stimulation of [^35S]GTPγS binding, CHO mu membranes: Emax as stimulation factor [20]: 2.84 fold
pKi [22]: 9.25
pKi [23]: 9.13
pKi [24]: 8.42
pKi [25]: 9.13
